Columns and labels:
Canis familiaris [1] = experiment: Change in heart rate of anaesthetized, open chest dogs following 0.875 mg/kg i.v. administration.; assay type: functional, Canis lupus familiaris; details: route intravenous
Outline: (§1)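 Anesthetized open-chest dogs, one drug per animal. Compound is in DMF diluted to 10% in saline, or given as the HCl salt in saline. It is infused into the femoral vein by pump at 0.58-2.2 mL/min in 3-4 stepwise cumulative doses, each over 5 min after the prior peak. Readings are CF by right-ventricle strain gauge, dP/dtmax by Millar LV catheter, HR by cardiotachometer and MAP from femoral artery, as % change from predrug control.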

Canis familiaris [2] = experiment: Change in heart contractile force of anaesthetized, open chest dogs following 0.875 mg/kg i.v. administration.; assay type: functional, Canis lupus familiaris; details: route intravenous; outline: as §1
Canis familiaris [3] = experiment: Percent change in mean arterial blood pressure (MAP) in anesthetized open chest dogs iv administration at 0.8750 mg/kg; assay type: functional, Canis lupus familiaris; details: dose 0.875 mg/kg; outline: as §1
Canis familiaris [4] = experiment: Change in left ventricular pressure of anaesthetized, open chest dogs following 0.875 mg/kg i.v. administration.; assay type: functional, Canis lupus familiaris, Heart left ventricle; details: route intravenous; outline: as §1
Canis familiaris [5] = experiment: Percent change in heart rate (HR) in anesthetized open chest dogs after a iv dose of 1.875 mg/kg; assay type: functional, Canis lupus familiaris; outline: as §1
Canis familiaris [6] = experiment: Percent change in left ventricular pressure (dP/dtmax) in anesthetized dog after iv administration at 1.875 mg/kg; assay type: functional, Canis lupus familiaris, Heart left ventricle; outline: as §1
Canis familiaris [7] = experiment: Percent increase in contractile force (CF) in anesthetized open-chest dogs iv administration of 1.875 mg/kg; assay type: functional, Canis lupus familiaris
Outline: (§2)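 Anesthetized open-chest dogs. After a right thoracotomy, contractile force was recorded by a Walton Brodie strain gauge sutured to the right ventricle at 100 g baseline tension. Compound was given iv by infusion pump into a femoral vein, one drug per animal, in three to four stepwise increasing doses. Each dose ran over 5 min, starting once the previous dose's effect peaked. Values are % increase over predrug control vs cumulative mg/kg dose.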

Canis familiaris [8] = experiment: Percent change in mean arterial blood pressure (MAP) in anesthetized open chest dogs iv administration at 1.875 mg/kg; assay type: functional, Canis lupus familiaris; outline: as §1
Canis familiaris [9] = experiment: 50% increase in contractile force in one to three anesthetized dogs administered intravenously; assay type: functional; details: Canis lupus familiaris, iv
Outline: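 Anesthetized dogs (one to three). Compound is infused iv in three to four stepwise increasing doses, each over 5 min once the previous effect has peaked. Contractile force is recorded with a Walton Brodie strain gauge on the right ventricle. The dose (μg/kg) giving a 50% rise over control CF is read from the dose-response curve, graphically (n < 3) or by linear regression (n ≥ 3).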

Phosphodiesterase 3 = Phosphodiesterase 3 (Homo sapiens, UniProt Q14432+Q13370); experiment: Inhibition of phosphodiesterase fraction III in anesthetized open chest dogs; assay type: functional, Canis lupus familiaris; details: target entry is the homologue from another species
Outline: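 Enzyme is dog heart PDE-III, the third DEAE-cellulose fraction eluted at 800 mM sodium acetate. Compounds are tested at 0.01–1000 μM with 0.25 μM cAMP containing [³H]cAMP, in 0.05 M Tris-HCl pH 7.4 with 5 mM MgCl2. The reaction is stopped by heat, then snake venom converts product to adenosine. [³H]adenosine is counted by scintillation after Dowex separation. IC50 comes from ≥2 determinations, each in duplicate.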

Canis familiaris [10] = experiment: Percent change in heart rate (HR) in anesthetized open chest dogs after a iv dose of 0.05 mg/kg; assay type: functional, Canis lupus familiaris; outline: as §1
Canis familiaris [11] = experiment: Percent increase in contractile force (CF) in anesthetized open-chest dogs iv administration of 0.050 mg/kg; assay type: functional, Canis lupus familiaris; details: dose 0.05 mg/kg; outline: as §1
Canis familiaris [12] = experiment: Percent change in mean arterial blood pressure (MAP) in anesthetized open chest dogs iv administration at 0.050 mg/kg; assay type: functional, Canis lupus familiaris; details: dose 0.05 mg/kg; outline: as §1
Canis familiaris [13] = experiment: Percent change in left ventricular pressure (dP/dtmax) in anesthetized dog after iv administration at 0.05 mg/kg; assay type: functional, Canis lupus familiaris, Heart left ventricle; outline: as §1
Canis familiaris [14] = experiment: Percent change in heart rate (HR) in anesthetized open chest dogs after a iv dose of 0.375 mg/kg; assay type: functional, Canis lupus familiaris; outline: as §1
Canis familiaris [15] = experiment: Percent increase in contractile force (CF) in anesthetized open-chest dogs iv administration of 0.375 mg/kg; assay type: functional, Canis lupus familiaris; outline: as §2
Canis familiaris [16] = experiment: Percent change in mean arterial blood pressure (MAP) in anesthetized open chest dogs iv administration at 0.3750 mg/kg; assay type: functional, Canis lupus familiaris; details: dose 0.375 mg/kg; outline: as §1
Canis familiaris [17] = experiment: Percent change in left ventricular pressure (dP/dtmax) in anesthetized dog after iv administration at 0.375 mg/kg; assay type: functional, Canis lupus familiaris, Heart left ventricle; outline: as §1
Canis familiaris [18] = experiment: Percent change in heart rate (HR) in anesthetized open chest dogs after a iv dose of 1.75 mg/kg; assay type: functional, Canis lupus familiaris; outline: as §1
Canis familiaris [19] = experiment: Percent change in left ventricular pressure (dP/dtmax) in anesthetized dog after iv administration at 1.75 mg/kg; assay type: functional, Canis lupus familiaris, Heart left ventricle; outline: as §1
Canis familiaris [20] = experiment: Percent increase in contractile force (CF) in anesthetized open-chest dogs iv administration of 1.75 mg/kg; assay type: functional, Canis lupus familiaris; outline: as §2
Canis familiaris [21] = experiment: Percent change in mean arterial blood pressure (MAP) in anesthetized open chest dogs iv administration at 1.75 mg/kg; assay type: functional, Canis lupus familiaris; outline: as §1
Canis familiaris [22] = experiment: Percent change in mean arterial blood pressure (MAP) in anesthetized open chest dogs iv administration at 0.875 mg/kg; assay type: functional, Canis lupus familiaris; outline: as §1
Canis familiaris [23] = experiment: Percent change in heart rate (HR) in anesthetized open chest dogs after a iv dose of 1 mg/kg; assay type: functional, Canis lupus familiaris; outline: as §1
Canis familiaris [24] = experiment: Percent change in heart rate (HR) in anesthetized open chest dogs after a iv dose of 0.025 mg/kg; assay type: functional, Canis lupus familiaris; outline: as §1
Canis familiaris [25] = experiment: Percent increase in contractile force (CF) in anesthetized open-chest dogs iv administration of 0.025 mg/kg; assay type: functional, Canis lupus familiaris; outline: as §1
Canis familiaris [26] = experiment: Percent change in mean arterial blood pressure (MAP) in anesthetized open chest dogs iv administration at 1 mg/kg; assay type: functional, Canis lupus familiaris; outline: as §1
Canis familiaris [27] = experiment: Percent change in mean arterial blood pressure (MAP) in anesthetized open chest dogs iv administration at 0.025 mg/kg; assay type: functional, Canis lupus familiaris; outline: as §1
Canis familiaris [28] = experiment: Contractile force in anesthetized open chest dogs id administration at 1.00 mg/kg; assay type: functional, Canis lupus familiaris; details: route intraduodenal
Outline: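 Anesthetized open-chest dogs. A 10-mL bolus is injected into the duodenum through a catheter placed 2 cm distal to the pylorus. Contractile force is measured with a Walton Brodie strain gauge sutured to the right ventricle, at a baseline tension of 100 g, and monitored continuously. Results are given as % increase from predrug control against cumulative dose.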

Canis familiaris [29] = experiment: Percent increase in left ventricular pressure (dP/dtmax) of anesthetized dog after id administration at 1 mg/kg; assay type: functional, Canis lupus familiaris, Heart left ventricle; details: route intraduodenal
Outline: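 Anesthetized open-chest dogs. Left ventricular pressure was measured by Millar catheter and dP/dtmax derived. Compound was given as a 10-mL bolus into the duodenum through a catheter placed 2 cm distal to the pylorus via flank incision. Dissolved in DMF diluted to 10% in saline, or as HCl salt in saline. Response is % change over predrug control, monitored continuously.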

Canis familiaris [30] = experiment: Percent change in left ventricular pressure (dP/dtmax) in anesthetized dog after iv administration at 0.025 mg/kg; assay type: functional, Canis lupus familiaris, Heart left ventricle; outline: as §1

Row | SMILES | Change (Canis familiaris [1]) [%] | Increase (Canis familiaris [2]) [%] | Change (Canis familiaris [3]) [%] | Increase (Canis familiaris [4]) [%] | Increase (Canis familiaris [6]) [%] | Change (Canis familiaris [8]) [%] | other results
1 | COc1ccc2cc(O)nc(C)c2c1 | 19 | 114 | -18 | 87 | – | – | –
2 | COc1cc2c(C)nc(O)c(CCC(=O)N(C)C)c2cc1OC | – | – | – | – | -5 | -14 | Change (Canis familiaris [5]): -2%; Increase (Canis familiaris [7]): 16%
3 | CCCCOc1cc2c(C)nc(O)cc2cc1OC | 26 | 182 | -18 | 58 | – | – | ED50 (Canis familiaris [9]): 0.13 mg/kg; IC50 (Phosphodiesterase 3): 37 µM
4 | COc1cc2c(C)nc(O)c(C(C)C)c2cc1OC | – | – | – | – | – | – | Change (Canis familiaris [10]): 6%; ED50 (Canis familiaris [9]): 0.025 mg/kg; Increase (Canis familiaris [11]): 76%; Change (Canis familiaris [12]): -5%; Increase (Canis familiaris [13]): 54%; IC50 (Phosphodiesterase 3): 7 µM
5 | COc1ccc2[nH]c(=O)nc(C)c2c1OC [BEMARINONE] | – | – | – | – | – | – | Change (Canis familiaris [14]): 11%; Increase (Canis familiaris [15]): 71%; Change (Canis familiaris [16]): -6%; Increase (Canis familiaris [17]): 30%
6 | COC(=O)Cc1c(O)nc(C)c2cc(OC)c(OC)cc12 | 6 | 42 | -1 | 28 | – | – | –
7 | COc1cc2cc(O)nc(C)c2cc1OC | – | – | – | – | – | – | Change (Canis familiaris [18]): 25%; Increase (Canis familiaris [19]): 55%; Increase (Canis familiaris [20]): 100%; Change (Canis familiaris [21]): -32%
8 | COC(=O)c1c(O)nc(C)c2cc(OC)c(OC)cc12 | – | – | – | – | 19 | -3 | Change (Canis familiaris [5]): 6%; Increase (Canis familiaris [7]): 39%
9 | CCOC(=O)CCc1c(O)nc(C)c2cc(OC)c(OC)cc12 | 8 | 60 | -4 | 20 | – | – | –
10 | CCOc1cc2c(C)nc(O)c(CC)c2cc1OC | 26 | 118 | -46 | 6 | – | – | ED50 (Canis familiaris [9]): 0.02 mg/kg; IC50 (Phosphodiesterase 3): 2 µM
11 | COc1cc2cc(O)nc(C)c2c(OC)c1OC | 13 | 76 | – | 45 | – | – | Change (Canis familiaris [22]): -2%
12 | COc1cc2c(C)nc(O)c(C3CCCC3)c2cc1OC | – | – | – | – | 22 | 3 | Change (Canis familiaris [5]): 5%; ED50 (Canis familiaris [9]): 1.88 mg/kg; Increase (Canis familiaris [7]): 46%; IC50 (Phosphodiesterase 3): 128 µM
13 | CCc1c(O)nc(C)c2cc(OC)c(OC)cc12 | – | – | – | – | – | – | Change (Canis familiaris [23]): 22%; Change (Canis familiaris [24]): 13%; ED50 (Canis familiaris [9]): 0.012 mg/kg; Increase (Canis familiaris [25]): 143%; Change (Canis familiaris [26]): -22%; Change (Canis familiaris [27]): -12%; Increase (Canis familiaris [28]): 132%; Increase (Canis familiaris [29]): 92%; Increase (Canis familiaris [30]): 98%; IC50 (Phosphodiesterase 3): 2 µM
14 | COc1ccc2c(C)nc(O)cc2c1OC | – | 28 | – | – | 13 | 1 | Change (Canis familiaris [5]): 3%
15 | COC(=O)CCc1c(O)nc(C)c2c(OC)c(OC)c(OC)cc12 | 8 | 22 | -4 | 20 | – | – | –
16 | CCc1nc(O)c(CCC(=O)OC)c2cc(OC)c(OC)cc12 | 10 | 47 | -3 | 33 | – | – | –
17 | CCCc1nc(O)c(CCC(=O)OC)c2cc(OC)c(OC)cc12 | 2 | – | – | – | 19 | -4 | Increase (Canis familiaris [7]): 17%
18 | COc1cc2c(C)nc(O)c(CCC(=O)OC(C)C)c2cc1OC | – | – | – | – | 15 | -6 | Change (Canis familiaris [5]): 3%; Increase (Canis familiaris [7]): 22%
